Here are results for ten molecules from ChEMBL document CHEMBL1125254, “Allosteric modifiers of hemoglobin. 2. Crystallographically determined binding sites and hydrophobic binding/interaction analysis of novel hemoglobin oxygen effectors” (J Med Chem, 1991).

SMILES strings stand for the structures.

This test is described as follows: Allosteric activity evaluated as the ratio of the oxygen pressure in mmHg between hemoglobin-compound and compound-free hemoglobin (control) solution at which 50% oxygen saturation's are respectively attained. The essentials:
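Oxygen equilibrium of human hemoglobin solutions at 2.7 mM Hb with compound at 10 mM, in 50 mM HEPES pH 7.4. P50 ratios are averaged, with standard deviations reported.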
`CC(C)(Oc1ccc(NC(=O)Nc2ccc(Cl)c(Cl)c2)cc1)C(=O)O`: the P50d/P50c was determined as 1.77.
Take `CC(C)(Oc1ccc(CCNC(=O)c2ccc(Cl)cc2)cc1)C(=O)O`: the P50d/P50c is 1.74.
In the case of `CC(C)(Oc1ccc(CNC(=O)c2cc(Cl)c(Cl)c(Cl)c2)cc1)C(=O)O`, the P50d/P50c worked out at 2.13.
With `CC(C)(Oc1ccc(NC(=O)Nc2cc(Cl)cc(Cl)c2)cc1)C(=O)O`, the P50d/P50c is 3.62.
Then `CC(C)(Oc1ccc(CNC(=O)c2cc(Cl)cc(Cl)c2)cc1)C(=O)O`, with 2.48; and `CC(C)(Oc1ccc(NC(=O)Nc2cc(Cl)c(Cl)c(Cl)c2)cc1)C(=O)O`, with 2.57.
Then `CC(C)(Oc1ccc(CC(=O)Nc2cc(Cl)c(Cl)c(Cl)c2)cc1)C(=O)O`, with 3.17; and `CC(C)(Oc1ccc(CC(=O)Nc2cc(Cl)cc(Cl)c2)cc1)C(=O)O`, with 4.32; and `CC(C)(Oc1ccc(CNC(=O)c2ccc(Cl)cc2)cc1)C(=O)O`, with 2.58.
Under `CC(C)(Oc1ccc(CC(=O)Nc2ccc(Cl)cc2)cc1)C(=O)O` stands 2.79.
